Screening data from PubChem.
PLCg1 inh: PLC-gamma1 enzyme inhibitors, primary screen, biochemical, fluorescence, purified enzyme. fluorogenic substrate. AID 720700, 2013. 370,000 tested, 0.84% active. inhibition, % at 12.2 µM. 1-phosphatidylinositol 4,5-bisphosphate phosphodiesterase gamma-1 (Homo sapiens), P19174; in the data active = inhibition above about 9.5%
Target sequence (P19174 whole entry, looked up): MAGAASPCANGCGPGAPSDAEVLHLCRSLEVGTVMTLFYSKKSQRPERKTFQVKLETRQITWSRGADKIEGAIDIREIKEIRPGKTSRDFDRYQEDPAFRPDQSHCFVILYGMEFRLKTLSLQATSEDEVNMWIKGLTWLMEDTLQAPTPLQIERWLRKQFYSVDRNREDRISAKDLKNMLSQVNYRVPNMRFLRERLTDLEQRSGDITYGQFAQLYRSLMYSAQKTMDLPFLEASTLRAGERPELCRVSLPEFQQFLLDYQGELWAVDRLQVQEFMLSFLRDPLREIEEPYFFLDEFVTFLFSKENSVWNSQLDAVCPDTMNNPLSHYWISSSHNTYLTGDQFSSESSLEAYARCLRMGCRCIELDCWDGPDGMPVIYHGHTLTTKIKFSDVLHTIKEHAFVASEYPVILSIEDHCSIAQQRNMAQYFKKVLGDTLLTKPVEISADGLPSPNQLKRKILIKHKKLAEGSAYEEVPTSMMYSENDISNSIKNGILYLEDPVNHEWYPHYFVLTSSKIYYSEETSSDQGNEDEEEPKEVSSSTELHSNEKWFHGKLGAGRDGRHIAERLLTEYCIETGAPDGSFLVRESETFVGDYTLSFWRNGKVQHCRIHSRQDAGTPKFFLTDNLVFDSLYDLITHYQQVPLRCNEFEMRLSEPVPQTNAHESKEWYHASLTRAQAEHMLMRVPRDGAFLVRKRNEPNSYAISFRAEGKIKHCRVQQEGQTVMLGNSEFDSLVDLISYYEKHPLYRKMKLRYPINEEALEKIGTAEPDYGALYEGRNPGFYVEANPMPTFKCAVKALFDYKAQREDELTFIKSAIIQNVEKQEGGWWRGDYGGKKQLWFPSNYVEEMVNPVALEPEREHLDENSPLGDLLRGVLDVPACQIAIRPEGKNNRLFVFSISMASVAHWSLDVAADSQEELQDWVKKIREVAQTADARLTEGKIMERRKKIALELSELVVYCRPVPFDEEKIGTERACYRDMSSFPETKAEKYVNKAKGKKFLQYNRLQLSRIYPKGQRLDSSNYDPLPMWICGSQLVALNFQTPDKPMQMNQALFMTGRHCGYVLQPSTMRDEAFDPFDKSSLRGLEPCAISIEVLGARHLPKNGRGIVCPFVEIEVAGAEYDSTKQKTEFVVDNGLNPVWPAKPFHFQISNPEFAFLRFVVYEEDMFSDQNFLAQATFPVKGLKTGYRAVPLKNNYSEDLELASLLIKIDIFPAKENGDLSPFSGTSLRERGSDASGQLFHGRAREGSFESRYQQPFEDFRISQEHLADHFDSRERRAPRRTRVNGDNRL
PLC-beta3 inh: human PLC-beta3 inhibitors, primary screen, biochemical, fluorescence; 1-phosphatidylinositol 4,5-bisphosphate phosphodiesterase beta-3 (Homo sapiens), Q01970; Purified PLC-beta3, fluorogenic substrate; inhibition, % at 12.2 µM; 370,000 tested, 0.18% active; AID 720704, 2013
Arr AP2 block: inhibitors of beta-arrestin/AP2 binding, primary screen, biochemical, GPCR trafficking, flow cytometry. inhibition, % at 10 µM. beta-arrestin 1 C-terminal peptide binding to AP2 beta2-adaptin appendage (human). FITC-arrestin peptide / GST-AP2 beads; AP2 beta2 appendage carries R879A mutation. 340,000 tested, 0.31% active;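 active = inhibition above a set limit, near 3 SD of compounds lacking own fluorescence, cut at about 54% in these data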
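Test system: GST-tagged AP2 beta2-adaptin appendage (R879A) on 4 µm glutathione beads; also added: fluorescein-tagged arrestin peptide at 50 nM final; timing: 12 min plus 1 h, RT; signal: flow cytometry, FL1 (488/535 nm); read-out: percent drop in bead-associated FITC signal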
NTR1 agonist: agonists of human NTR1, primary screen, imaging, U2OS cells, beta-arrestin-GFP, high content; Neurotensin receptor type 1 (Homo sapiens), P30989; activation, % at 20 µM; AID 493036, 2011; 330,000 tested, 0.17% active; NTR1-U2OS beta-arrestin-GFP spot imaging, agonist mode;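 active = activation at or above 40% of the spot to cytoplasm intensity ratio, with at least 20 cells analyzed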
PLCgamma1 ctr: PLC-gamma1 enzyme inhibitors, counter-screen for PLC-beta3 inhibitor project, biochemical, fluorescence. shares compounds with PLCg1 inh. purified PLC-gamma1, fluorogenic substrate. inhibition, % at 12.3 µM. 3,300 tested, 3.1% active. AID 743258, 2014; in the data active = inhibition above about 9.5%
PLCb3 confirm: PLC-beta3 inhibitor confirmation, biochemical, fluorescence, purified enzyme; 3,300 tested, 1% active; inhibition, % at 12.3 µM; shares compounds with PLCg1 inh; fluorogenic substrate fluorescence
Of the large screens only hits and unclear results are named; the others gave an inactive call (follow-up assays come after a bar, where shown). The list is not random: actives were taken first. Their share in the collection is about 1.3%. Cut-off read from the data, not from the text of the source, unless noted: active = inhibition above about 11%; inactive = the rest.

CCc1nnc(NC(=S)Nc2ccccc2)s1	none
Cc1ccc(N2CC(C(=O)N/N=C/c3sccc3C)CC2=O)cc1 (stereo not drawn)	none
CCOC(=O)C1=CCN(S(=O)(=O)c2ccc(Br)cc2)C1c1ccc(F)cc1 (stereo not drawn)	none (no result: Arr AP2 block, NTR1 agonist)
O=C1CC(=C(c2ccccc2)c2ccccc2)C(=O)N1CCCCN1CCN(c2cccc(Cl)c2)CC1	PLCg1 inh 20, PLC-beta3 inh 11 | PLCgamma1 ctr inactive | PLCb3 confirm inactive
O=S(=O)(CS(=O)(=O)c1ccccc1Br)c1ccccc1Br	PLCg1 inh 22.1 (no result: Arr AP2 block, NTR1 agonist) | PLCgamma1 ctr 17.1 | PLCb3 confirm inactive
Cc1c(Br)c(O)c(Br)c2sc(=O)oc12	PLCg1 inh 9.9 | PLCgamma1 ctr inactive | PLCb3 confirm inactive
CCc1cc2c(nc1CC)CCCN2Cc1ccc(Br)cc1	none (no result: Arr AP2 block, NTR1 agonist)
CC(C)OC(=O)c1ccccc1C(=O)c1ccc(N)c([N+](=O)[O-])c1	PLCg1 inh 9.8 | PLCgamma1 ctr inactive | PLCb3 confirm inactive
Cc1ccc[n+](/C(=C\C(=C=[N-])C#N)C(=O)c2ccc(Cl)cc2)c1	PLCg1 inh 9.7 | PLCgamma1 ctr inactive | PLCb3 confirm inactive
CSCCC(NC(=O)OCc1ccccc1)C(=O)NCc1cccnc1 (stereo not drawn)	PLCg1 inh 9.8 | PLCgamma1 ctr inactive | PLCb3 confirm inactive
COC(=O)[C@@H](Cc1ccc(O)cc1)NC(=O)[C@H]1O[C@@H](n2cnc3c(=O)[nH]c(N)nc32)[C@H](O)[C@@H]1O	none (no result: Arr AP2 block, NTR1 agonist)
O=C(N[C@H](C(=O)N1CCC[C@H]1C(=O)NC1CCCC1)c1ccccc1)C1CC1	none (no result: Arr AP2 block, NTR1 agonist)
O=S(=O)(NCc1ccccc1)c1ccccc1Br	none
Cc1ccc(C)c(N(Cc2ccccc2F)S(C)(=O)=O)c1	PLCg1 inh 10.4 | PLCgamma1 ctr inactive | PLCb3 confirm inactive
O=C1CC(c2ccccc2)Sc2ccccc2N1 (stereo not drawn)	PLCg1 inh 10 | PLCgamma1 ctr inactive | PLCb3 confirm inactive
COC(=O)c1cc(C)oc1C	none (no result: Arr AP2 block, NTR1 agonist)
CC(=O)Nc1c(-c2ccccc2Cl)c(=O)c2ccccc2n1C	none
Cc1cc(C(=O)N2CCC2(C)C(=O)Nc2ccc3[nH]ncc3c2)nn1C (stereo not drawn)	PLC-beta3 inh 15.3 (no result: Arr AP2 block, NTR1 agonist) | PLCgamma1 ctr inactive | PLCb3 confirm inactive
Cc1onc(-c2c(Cl)cccc2Cl)c1C(=O)Nn1cnnc1	none
COc1cccc(Nc2nc(C(N)Cc3ccc(Cl)cc3)cs2)n1 (stereo not drawn)	PLCg1 inh 9.5 (no result: Arr AP2 block, NTR1 agonist) | PLCgamma1 ctr inactive | PLCb3 confirm inactive
CSc1nc2c(c(C(F)(F)F)n1)CC(C)CC2 (stereo not drawn)	PLCg1 inh 9.6 | PLCgamma1 ctr inactive | PLCb3 confirm inactive
COC(=O)C(C)NC(=S)N1CCN(c2c(F)cc3c(=O)c(C(=O)O)cn(C4CC4)c3c2OC)CC1C (stereo not drawn)	none
COc1ccc(CNCC(O)(c2ccc(Cl)cc2)c2ccc(Cl)cc2)cc1OC	PLCg1 inh 9.8 | PLCgamma1 ctr inactive | PLCb3 confirm inactive
O=C(NCC1CCCO1)C(c1cccnc1)N(C(=O)Cc1cccs1)c1cccnc1 (stereo not drawn)	PLCg1 inh 11, PLC-beta3 inh 13 | PLCgamma1 ctr inactive | PLCb3 confirm inactive
CC12CC3(C)CC(C)(C1)CC(C(N)=O)(C2)C3	PLCg1 inh 11, PLC-beta3 inh 13 | PLCgamma1 ctr inactive | PLCb3 confirm inactive
COc1cc(CCC(C)=O)ccc1OC(=O)c1c(-c2c(F)cccc2Cl)noc1C	none (no result: Arr AP2 block, NTR1 agonist)
CC(=O)N1CCN(c2ccc(N3CCN(C(C)=O)[C@@H](C)C3)c(C)c2)[C@H](C)C1	none (no result: Arr AP2 block, NTR1 agonist)
CCN(CC(=O)Nc1cc(Cl)ccc1C)C(=O)C1CC1	PLCg1 inh 14 | PLCgamma1 ctr inactive | PLCb3 confirm inactive
COc1cc(C=C2C(=O)C=CC2=O)ccc1O	PLCg1 inh 30, PLC-beta3 inh 16 (no result: Arr AP2 block, NTR1 agonist) | PLCgamma1 ctr inactive | PLCb3 confirm inactive
CCOc1ccc(CCNC(=O)COC(=O)c2oc3ccccc3c2COC)cc1OCC	PLCg1 inh 14 | PLCgamma1 ctr inactive | PLCb3 confirm inactive
Nn1c(SCC(=O)Nc2nccs2)nnc1-c1cc(-c2ccccc2)n[nH]1	none (no result: Arr AP2 block, NTR1 agonist)
NC(=O)NCc1ccc(Cl)cc1	PLCg1 inh 12 | PLCgamma1 ctr inactive | PLCb3 confirm inactive
CC(C)(C)c1ccc(/C=N/OCC(=O)NCc2ccc(F)cc2)cc1	PLCg1 inh 13 | PLCgamma1 ctr inactive | PLCb3 confirm inactive
Nc1nonc1C(=O)N1CCCC1	none
CN(CCO)C1CN(Cc2cn(Cc3ccccc3C(F)(F)F)nn2)S(=O)(=O)C1 (stereo not drawn)	none (no result: Arr AP2 block, NTR1 agonist)
O=C1[C@H](Cc2ccccc2)NCCCC[C@H](c2ccc(Cl)cc2)N1Cc1ccc(Cl)cc1	none (no result: NTR1 agonist)
O=C(CNC(=O)C1CCCCC1)Nc1ccccc1Cl	none
CS(=O)(=O)c1cccc(C(=O)NC(c2ccccc2)c2ccccc2)c1	none
CS(=O)(=O)N1CCN(C(=O)c2ccc(F)cc2)CC1	PLCg1 inh 12 | PLCgamma1 ctr inactive | PLCb3 confirm inactive
Cc1onc(-c2ccc(Cl)cc2)c1-c1ccn(S(=O)(=O)c2ccccc2)n1	PLCg1 inh 10 (no result: Arr AP2 block, NTR1 agonist) | PLCgamma1 ctr inactive | PLCb3 confirm inactive
COc1ccc(NC(=O)CC2C(=O)N(C)C(=S)N2Cc2ccncc2)cc1 (stereo not drawn)	PLCg1 inh 10 | PLCgamma1 ctr inactive | PLCb3 confirm inactive
Cn1cc(CNCc2cnc3ccccn23)c(-c2ccc(Oc3ccccc3)cc2)n1	PLCg1 inh 15 | PLCgamma1 ctr inactive | PLCb3 confirm inactive
Cc1[nH]n(-c2ccccc2)c(=O)c1C(c1ccc(C(=O)O)cc1)c1c(C)[nH]n(-c2ccccc2)c1=O	PLCg1 inh 26 | PLCgamma1 ctr inactive | PLCb3 confirm inactive
CCc1c2c3n4c1CCC[C@@H]4C[C@@H]3O[Si](C(C)C)(C(C)C)OC(C)C2=O (stereo partly drawn)	none (no result: Arr AP2 block, NTR1 agonist)
CCOc1ccc(NC2=C(Cl)C(=O)N(Cc3ccccc3)C2=O)cc1	PLCg1 inh 11 | PLCgamma1 ctr inactive | PLCb3 confirm inactive
COc1ccccc1NC(=O)c1c([N+](=O)[O-])c(C(C)(C)C)nn1C	PLCg1 inh 12 | PLCgamma1 ctr inactive | PLCb3 confirm inactive
Cc1cccc(NC(=O)NCCCN2CCN(c3ccc(F)cc3)CC2)c1	none (no result: Arr AP2 block, NTR1 agonist)
COc1ccc(C(=O)N[C@H](C(=O)NCC2CCCCC2)C(C)C)cc1	PLCg1 inh 12 | PLCgamma1 ctr inactive | PLCb3 confirm inactive
CC(=NN1CCN(Cc2ccccc2Cl)CC1)c1ccc(O)cc1	PLCg1 inh 16 (no result: Arr AP2 block, NTR1 agonist) | PLCgamma1 ctr inactive | PLCb3 confirm inactive
COc1ccccc1CN1CC(C(=O)NCc2ccc(SC)cc2)CCC1=O (stereo not drawn)	none
CCCCN(C)C(=O)CN1C(=O)C2CCCCN2C(=O)c2ccccc21 (stereo not drawn)	none (no result: Arr AP2 block, NTR1 agonist)
COc1ccc(NS(=O)(=O)c2ccc(NC(=S)NC(=O)C(C)C)cc2)cc1	PLCg1 inh 11 | PLCgamma1 ctr inactive | PLCb3 confirm inactive
